The nature of this series: Toxicity liver stage against HepG2, at 10uM. The class given is cell-based. Further details: test concentration 10 uM, cell line HepG2-A16-CD81EGFP. The conditions noted are these: human, HepG2-A16-CD81EGFP cells; read-out: INHIBITION
The procedure, abridged: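 Uninfected HepG2-A16-CD81EGFP cells, 3 × 10^3 per well, 1536-well, plated on prespotted compound at 10 μM final, parasite-free screening media added to match infected plates; puromycin 10 μM positive, DMSO 0.5% negative; run in parallel with 48 h PbLuc assay at 37 °C, 5% CO2; viability by CellTiter-Glo luminescence, normalized to controls.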

Each structure is given as a SMILES string.

On to `COc1ccc(CN2CCOCC3(CCN(C4CCOCC4)C3)C2)cc1` (stereo unspecified), for which the cytotoxicity at 10 µM was 0.466%.
For `COc1ccccc1CC(=O)N(C)Cc1cc(C)on1` the value was 4.76%; for `Cc1ccc(C(=O)N(C)C)cc1NC(=O)COCC1CC1`, 2.95%; for `COc1ccccc1-c1csc(-c2cccc(C(=O)O)c2)n1`, 12.3%.
The same measure for `CNc1nc(C(=O)N2C[C@@H]3CC[C@H]2CN(S(C)(=O)=O)C3)cs1`: 0.977%.
The same measure for `Cn1ccc(NC(=O)CN2CCN(C3CCCC3)C(=O)C2)n1`: 4.31%; for `CS(=O)(=O)N1CCCN(C(=O)c2ccc(Cn3ccccc3=O)o2)CC1`: -3.41%; for `COc1ccc(CN2CCC3(CC(C(=O)NCC(C)C)=NO3)C2)cc1` (stereo unspecified): 11%.
For `CC(C)N(CC(N)=O)Cc1cccc(C(F)(F)F)c1`, the cytotoxicity at 10 µM amounted to 0.292%.
For `CC(=O)N(C)C1CCN(c2ncc3c(n2)CCN3c2ccccc2)C1` (stereo unspecified) the value was -9.62%; for `C[C@H](NS(C)(=O)=O)C(=O)NCc1cc(-c2ccco2)n(CC(F)(F)F)n1`, -13%.
For `Cc1ccc(CN2CCC(c3cnccn3)CC2)s1` the value was -0.64%.
For `Cc1nnc2n1CCN(C(=O)c1cn(-c3ccccc3)nn1)C2` the value was -146%; for `CCc1nnc2n1CCN(C(=O)CN(C)Cc1ccccc1)C2`, -6.22%.
`CCc1ccc(C(=O)N2CCC(c3nncn3CC)CC2)o1`: the cytotoxicity at 10 µM was found to be 3.14%.
The same measure for `O=C([C@H]1CC[C@@H]2[C@@H](CCN2Cc2ccc(F)cc2)O1)N1CCCO1`: 3.74%.
For `Cc1noc2nc(C3CC3)c(Cl)c(C(=O)O)c12` the value was -1.25%; for `CCn1cc(C(=O)N(C)Cc2c(F)cccc2Cl)cn1`, -4.66%.
The same measure for `O=C(Nc1cccn(CC(F)(F)F)c1=O)c1ccc(F)cc1`: 14.3%; for `Cc1nc(C2CCCN(C(=O)c3ccc(N4CCCC4)nn3)C2)no1` (stereo unspecified): -13.6%; for `NC(=O)c1cnn2c1NCC(CNCCc1ccco1)C2` (stereo unspecified): 1.46%.
Take `N#CC1(NC(=O)c2nccc3ccccc23)CCC1`: the cytotoxicity at 10 µM was found to be 6.13%.
The same measure for `Cc1nc2c(c(NCC(c3ccccc3C)N(C)C)n1)CCNC2` (stereo unspecified): 19.2%.
The same measure for `COc1ccc(CNC(=O)c2cc3c(nc2O)CCC(C)C3)cc1` (stereo unspecified): -6.1%; for `COCCN(Cc1ccoc1)S(=O)(=O)c1ccc(F)c(Cl)c1`: -7.93%.
For `CC(C)N(C)S(=O)(=O)N(C)Cc1cnn(C)c1` the value was 7.2%; for `CN(Cc1ccc2c(c1)OCCO2)C(=O)Cn1cccnc1=O`, 3.01%.
Turning to `CC(=O)N(Cc1noc(C)n1)C1CCN(Cc2cc(C)on2)C1` (stereo unspecified), the cytotoxicity at 10 µM worked out at 4.38%.
For `Fc1ccc(OCCCNC2=NCCCN2)cc1` the value was -7.91%.
The same measure for `O=C(CCc1nnc(-c2ccsc2)o1)NCC1CCN(C2CC2)C1` (stereo unspecified): -1.73%; for `COc1ccc(N(Cc2ccco2)C(=O)C2CCOC2)cc1F` (stereo unspecified): -10.8%; for `CCOc1ccc(NC(=O)Cc2cc(C)[nH]n2)cc1CO`: 0.335%.
For `Cc1ncc(CNC(=O)Cc2ccc(Cl)cc2)c(C2CCCN2C)n1` (stereo unspecified) the value was -0.696%.
Turning to `O=C1CNc2ncnc(N3CCN(c4ccccc4F)CC3)c2N1`, the cytotoxicity at 10 µM was determined as 7.69%.
Consider `Cc1ccc(CN2CCC3(CC2)CC(c2cccnc2)CO3)s1` (stereo unspecified), for which the cytotoxicity at 10 µM was -9.7%.
For `COc1cc2c(cc1OC)CN(C(=O)NCC1CCCO1)CC2` (stereo unspecified) the value was -16%; for `Cc1cc(O)cc(=O)n1CCCC(=O)Nc1n[nH]c2cc(Br)ccc12`, -16.2%; for `COc1ccc(C(=O)NS(=O)(=O)c2cncc(Br)c2)cc1`, -1.91%.
The same measure for `COCC(=O)Nc1ccccc1-c1ccc(=O)n(C)n1`: 4.51%.
In the case of `Cc1cc(C(=O)N2CCCC(c3nccn3C)C2)cc(S(N)(=O)=O)c1C` (stereo unspecified), the cytotoxicity at 10 µM was found to be 5.5%.
For `COc1c(C2CCCN2C(=O)c2cccnc2N(C)C)c(C)nn1C` (stereo unspecified) the value was -7.62%; for `c1cnc(N2CCCC3(COCCN(c4nncs4)C3)C2)cn1` (stereo unspecified), 1.77%; for `CCC1c2ccccc2CCN1CCCS(C)(=O)=O` (stereo unspecified), 1.75%.
The same measure for `O=C(Nc1cccnc1)[C@H]1C[C@@H]2CCN(Cc3nccs3)C[C@@H]2O1`: -68.2%; for `CCN1CCN(C[C@@H]2CN(Cc3cnc(C(C)C)nc3)C[C@@H]2CO)CC1`: -6.79%; for `Cc1c(C(=O)N2CCC(c3nc(C)n4ccsc34)CC2)cnn1C`: -4.41%.
The same measure for `c1ccc2c(c1)ccn2CCCNC1CCOC2(CCOCC2)C1` (stereo unspecified): -7.04%; for `Cc1nc(CN2CCC3(CCN(c4ncc(F)cn4)C3)C2=O)cs1` (stereo unspecified): 3.61%.
With `CN1CCC(N2CC[C@H](c3nc4ccc(C(F)(F)F)cc4[nH]3)C2)CC1`, the cytotoxicity at 10 µM was -10.2%.
For `CC(NC(=O)N(C)Cc1ccsc1)c1ccc2c(c1)NC(=O)CO2` (stereo unspecified) the value was -7.77%; for `CC(C)N(CCNC(=O)c1n[nH]c2ccccc12)C(C)C`, -42.8%.
The same measure for `O=C(NCCC(=O)N1CCCc2ccccc21)c1cc(F)cc(F)c1`: -6.14%.
Take `O=C(c1cc(-n2cccn2)ccn1)N(CC(F)(F)F)C1CCCC1`: the cytotoxicity at 10 µM was found to be 5.49%.
For `COc1cc(NC(=O)N2CCCC2c2ccco2)cc(OC)c1` (stereo unspecified) the value was 4.65%; for `COCCN1CCN(Cc2nccs2)[C@H]2CS(=O)(=O)C[C@H]21`, -1.82%; for `CC1c2ncc(Cn3cncn3)n2CCN1C(=O)c1ccsc1` (stereo unspecified), -0.551%.
On to `CS(=O)(=O)NC1CCN(Cc2ccc(OCc3ccccn3)cc2)CC1`, for which the cytotoxicity at 10 µM turned out to be 1.63%.
For `O=C(N[C@@H]1CN(Cc2ccc3[nH]ccc3c2)C[C@H]1O)c1cscn1` the value was -7.11%; for `O=C(Cn1nc2ccccc2n1)N1CCCC(O)(CO)C1` (stereo unspecified), -6.66%.
The same measure for `C1CCC(c2nn3c(C4CCCO4)nnc3s2)C1` (stereo unspecified): 8.51%; for `O=C(c1ccccn1)N1C[C@H]2CC[C@@H](C1)N(C(=O)CCN1CCCC1)C2`: 3.92%.
For `O=C(c1ccc(Br)o1)N1CCCC(n2cncn2)C1` (stereo unspecified) the value was -3.22%; for `COc1cc(Cl)cc(CN2CCCC(N3CCOCC3)C2)c1OC` (stereo unspecified), 0.944%; for `COCc1nc(N(C)CCSc2ccccc2)c2cnn(C)c2n1`, 1.98%.
In the case of `CS(=O)(=O)c1ccc(NCC2CCCO2)c(S(C)(=O)=O)c1` (stereo unspecified), the cytotoxicity at 10 µM is 3.72%.
For `CC(C)(C)c1ccn(C2(C(=O)O)CCN(c3ccncc3F)CC2)n1` the value was -0.423%; for `N#Cc1ccc(CNCCS(=O)(=O)N2CCc3ccccc32)cc1`, -4.11%.
Turning to `O=C(NCC(F)(F)F)C1CSCN1S(=O)(=O)c1ccc(F)cc1` (stereo unspecified), the cytotoxicity at 10 µM amounted to 1.85%.
For `OC(CN1CCCCc2ccccc21)Cn1cccn1` (stereo unspecified) the value was 5.55%; for `COCCN1C[C@H]2[C@@H](C1)N(C(=O)CCc1ccccc1)CC[C@H]2OC`, 4.78%; for `CNCC(=O)N1CCCC1c1cncc(Oc2ccc(F)cc2)n1` (stereo unspecified), -6.44%.
For the compound `CCOC(=O)NCCC(=O)NCc1ccc(Oc2cccc(F)c2)nc1`, the cytotoxicity at 10 µM is 10.9%.
For `COc1ccc(-c2nnc([C@H]3CCN(C4CCC4)C3)o2)cc1` the value was -8.1%; for `CC(C)c1cc(C(=O)N2CCCC(Cn3cc(CO)nn3)C2)on1` (stereo unspecified), -6.27%.
The same measure for `COCCN1CCN(CCCc2nnnn2-c2ccccc2)CC1`: 5.04%.
For `CCc1ccc(CN2CCc3ncnc(-c4cccnc4)c3CC2)o1` the value was 12.8%; for `Cc1nn(C)c(N(C)C)c1CNCc1ccccc1CN(C)C`, -0.553%.
`O=C(NCC(F)(F)F)c1nnn(-c2ccccc2)c1C(F)(F)F`: the cytotoxicity at 10 µM was 4.39%.
For `O=C1NCC2(CCN(C(=O)c3ccc4c(c3)CCCO4)CC2)O1` the value was -5.8%; for `COC(=O)[C@@H](NC(=O)c1coc(COc2cccc(F)c2F)n1)C(C)C`, 1.31%; for `Cn1nccc1-c1cncc(C2CCCN(S(C)(=O)=O)C2)n1` (stereo unspecified), 6.62%.
The same measure for `CC(=O)c1cnc(NCCN2CCCC(c3ccccc3)C2)nc1C` (stereo unspecified): -3.44%; for `Cc1nn(C)cc1-c1cncn1CCc1ccc2c(c1)OCCO2`: 11.5%.
For the compound `O=C1CC2(CCCCN2C(=O)c2ccncc2)CN1CC1CC1` (stereo unspecified), the cytotoxicity at 10 µM is 2.17%.
The same measure for `CCN(C(=O)CNc1cc(C)c(F)cc1C(N)=O)C1CC1`: 2.14%.
The same measure for `CCOC(=O)CC1(Nc2nc(C)nc3c2cnn3C)CCCCC1`: 5.03%; for `N#Cc1cnc2ccccc2c1N1CCNCC1`: -1.86%; for `CN1CC2(CCN(Cc3cc(Cl)ccc3OCC(=O)O)CC2)OC1=O`: 1.6%.
For `Cc1nc(Nc2cnccn2)cc(C2CCCN(C(C)C)C2)n1` (stereo unspecified) the value was -9.03%.
As for `O=C(c1cnccn1)N1C[C@@H]2C[C@@H](c3nc(C4CC4)cs3)O[C@@H]2C1`, the cytotoxicity at 10 µM is -118%.
The same measure for `CN1CCCCC1CCC(=O)NCCSc1cnn[nH]1` (stereo unspecified): 0.00194%.
For `O=c1[nH]nc(SCC2CCCCO2)n1C1CC1` (stereo unspecified) the value was 2.14%; for `O=C(COC[C@H]1CC[C@H]2[C@H](CCN2c2ccccn2)O1)N1CCCC1`, 0.748%; for `CN1CC(=O)N(c2ccsc2)CC12CCN(C(=O)c1ccc[nH]1)C2` (stereo unspecified), -71.8%.
Take `Cc1cc(C(=O)N(C)S(=O)(=O)C(C)C)ccc1F`: the cytotoxicity at 10 µM is -54.3%.
The same measure for `CC(C)c1nccc(CN2CCCC(O)(CN(C)C)CC2)n1` (stereo unspecified): -2.01%.

The record behind these values is ChEMBL document CHEMBL4513216, “Probing the Open Global Health Chemical Diversity Library for Multistage-Active Starting Points for Next-Generation Antimalarials” (ACS Infect Dis, 2020).
